Measurements from article PMC6136361 (Journal of Enzyme Inhibition and Medicinal Chemistry, 2018).
Several values for one entry are separate records, joined by “and”; a condition that tells them apart may be missing. Equal values may be shown once. Read-outs that look alike come from different tables or passages of the source.

Tests used:
HepG-2 cells [1] = experiment: Cytotoxicity, Sulforhodamine-B; format: cell-based, human; details: for IC50: Homo sapiens
HCT-116 cells = experiment: Cytotoxicity, Sulforhodamine-B; format: cell-based; details: Homo sapiens, HCT-116, 48 h, read-out: IC50 HCT-116
Method in brief: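 SRB viability: cells seeded at 5 × 10^4–10^5/well and left to attach 24 h. Test compound (DMSO, diluted in saline) at 0.001–100 µM for 48 h, four wells per concentration; vehicle-only controls. Fixed cold 50% TCA 1 h at 4 °C, stained 0.4% SRB in 1% acetic acid 30 min, dye solubilised in 10 mM tris base pH 10.5, OD 564 nm. Survival fraction = OD treated/OD control; IC50 from survival-concentration plot; repeated three times.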

HepG-2 cells [2] = experiment: DNA-flow cytometry cell cycle analysis; format: cell-based, human; details: HepG-2, at IC50, 24 h; for apoptotic sub-G1 cell population: control 0.10%
Method in brief: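 HepG-2 cells exposed to test compound for 24 h, with an untreated control. Cells washed twice in ice-cold PBS, pelleted, fixed in ice-cold 70% ethanol, treated with 0.1 mg/mL RNase and stained with propidium iodide. DNA content measured by flow cytometry to give cell-cycle phase distribution. Fold change versus control; mean ± SEM, n = 4, one-way ANOVA with Tukey test.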

HepG-2 cells [3] = experiment: FITC-annexin V / PI staining for apoptosis; format: cell-based, human; details: HepG-2, at IC50, 24 h; for late apoptotic cells percentage (Q2): control 0.34%
p53 = experiment: ELISA immunoassay of p53 level in HepG-2 cells; format: cell-based, human; details: HepG-2, at IC50, 24 h
Bcl-2 = experiment: ELISA immunoassay of Bcl-2 level in HepG-2 cells; format: cell-based, human; details: HepG-2, at IC50, 24 h
Bax = experiment: ELISA immunoassay of Bax level in HepG-2 cells; format: cell-based, human; details: for Bax level, fold increase compared to the control: HepG-2, at IC50, 24 h
caspase-3 = experiment: ELISA immunoassay of active caspase-3 level in HepG-2 cells; format: cell-based, human; details: HepG-2, at IC50, 24 h
caspase-7 = experiment: ELISA immunoassay of active caspase-7 level in HepG-2 cells; format: cell-based, human; details: HepG-2, at IC50, 24 h
VEGFR-2 = VEGFR-2 (Homo sapiens, UniProt P35968); experiment: biochemical; format: biochemical
β-tubulin = β-tubulin (Homo sapiens, UniProt P07437); experiment: β-tubulin polymerization inhibition assay; format: cell-based; details: for %β-TUB polymerization inhibition: at their IC50 values on HepG-2 cells; for β-tubulin polymerization inhibition: at their IC50 values, HepG-2 cells
[4] = HepG2, 48 h, read-out: IC50 HepG-2

Sequence of β-tubulin (P07437 whole entry): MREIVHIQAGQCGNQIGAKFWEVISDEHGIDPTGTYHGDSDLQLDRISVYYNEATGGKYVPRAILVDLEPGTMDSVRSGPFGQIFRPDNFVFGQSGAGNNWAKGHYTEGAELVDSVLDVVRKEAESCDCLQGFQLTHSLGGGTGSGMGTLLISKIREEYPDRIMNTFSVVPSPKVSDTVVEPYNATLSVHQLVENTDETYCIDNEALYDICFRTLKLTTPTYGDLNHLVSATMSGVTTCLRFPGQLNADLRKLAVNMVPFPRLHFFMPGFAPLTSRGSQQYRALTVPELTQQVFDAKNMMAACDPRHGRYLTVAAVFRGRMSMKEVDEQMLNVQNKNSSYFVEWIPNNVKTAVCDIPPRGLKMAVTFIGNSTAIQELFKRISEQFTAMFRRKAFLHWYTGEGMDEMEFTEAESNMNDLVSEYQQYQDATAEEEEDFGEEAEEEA
Sequence of β-tubulin (P68363 whole entry partner): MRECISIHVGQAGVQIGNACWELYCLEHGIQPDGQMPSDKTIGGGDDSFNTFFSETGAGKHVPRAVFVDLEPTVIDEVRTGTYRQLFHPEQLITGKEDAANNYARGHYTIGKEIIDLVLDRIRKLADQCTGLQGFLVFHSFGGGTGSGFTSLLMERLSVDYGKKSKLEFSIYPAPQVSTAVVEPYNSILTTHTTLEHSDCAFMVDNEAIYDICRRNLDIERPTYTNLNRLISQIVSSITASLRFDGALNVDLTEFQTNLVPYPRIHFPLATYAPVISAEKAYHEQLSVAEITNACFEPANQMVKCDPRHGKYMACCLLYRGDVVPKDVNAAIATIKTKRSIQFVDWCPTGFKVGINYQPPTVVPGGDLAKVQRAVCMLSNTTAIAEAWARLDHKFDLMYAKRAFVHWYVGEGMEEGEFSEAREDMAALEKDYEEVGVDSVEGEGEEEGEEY
Sequence of VEGFR-2 (P35968 20-1356): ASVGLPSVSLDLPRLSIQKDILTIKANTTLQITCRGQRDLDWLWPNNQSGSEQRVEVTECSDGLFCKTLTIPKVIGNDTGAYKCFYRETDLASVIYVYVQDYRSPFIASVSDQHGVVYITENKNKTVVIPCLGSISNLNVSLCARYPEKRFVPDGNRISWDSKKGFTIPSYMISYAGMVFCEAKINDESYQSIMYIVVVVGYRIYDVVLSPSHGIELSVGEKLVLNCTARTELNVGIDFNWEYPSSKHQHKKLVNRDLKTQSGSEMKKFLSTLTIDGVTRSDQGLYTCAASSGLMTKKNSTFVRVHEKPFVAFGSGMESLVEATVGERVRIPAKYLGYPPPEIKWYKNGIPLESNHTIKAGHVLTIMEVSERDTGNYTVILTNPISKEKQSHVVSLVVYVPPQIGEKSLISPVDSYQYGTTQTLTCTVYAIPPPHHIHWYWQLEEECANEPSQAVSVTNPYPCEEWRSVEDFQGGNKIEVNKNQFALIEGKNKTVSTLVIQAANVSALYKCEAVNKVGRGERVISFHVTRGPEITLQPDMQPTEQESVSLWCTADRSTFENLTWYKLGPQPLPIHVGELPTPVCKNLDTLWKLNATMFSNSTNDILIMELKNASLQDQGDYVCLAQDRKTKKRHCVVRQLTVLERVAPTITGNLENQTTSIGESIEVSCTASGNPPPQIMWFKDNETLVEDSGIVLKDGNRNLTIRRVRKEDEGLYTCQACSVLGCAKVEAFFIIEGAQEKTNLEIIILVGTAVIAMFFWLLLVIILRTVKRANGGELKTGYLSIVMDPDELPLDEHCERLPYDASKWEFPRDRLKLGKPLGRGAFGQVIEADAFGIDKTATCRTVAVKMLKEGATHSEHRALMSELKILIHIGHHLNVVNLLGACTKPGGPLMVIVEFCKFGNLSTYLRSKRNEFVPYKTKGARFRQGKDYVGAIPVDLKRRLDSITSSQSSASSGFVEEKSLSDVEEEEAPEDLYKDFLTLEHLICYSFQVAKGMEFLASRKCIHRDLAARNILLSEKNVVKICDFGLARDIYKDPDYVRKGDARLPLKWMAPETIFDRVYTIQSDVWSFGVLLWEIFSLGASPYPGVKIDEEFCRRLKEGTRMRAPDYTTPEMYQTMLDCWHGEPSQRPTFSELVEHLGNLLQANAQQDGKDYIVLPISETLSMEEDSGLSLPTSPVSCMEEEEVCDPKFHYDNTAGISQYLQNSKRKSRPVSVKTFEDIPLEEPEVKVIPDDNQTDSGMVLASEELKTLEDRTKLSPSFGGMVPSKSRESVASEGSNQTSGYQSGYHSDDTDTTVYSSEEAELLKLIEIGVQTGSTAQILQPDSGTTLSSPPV

| Compound | IC50 (HepG-2 cells [1]; [4]) | IC50 (HepG-2 cells [1]; HepG2, read-out: HepG-2 IC50) | IC50 (HCT-116 cells) | G2/M arrest, fold increase compared to the control (HepG-2 cells [2]) | apoptotic sub-G1 cell population (HepG-2 cells [2]) | early apoptosis fold increase vs control (HepG-2 cells [3]) | late apoptosis fold increase vs control (HepG-2 cells [3]) | late apoptotic cells percentage (Q2) (HepG-2 cells [3]) | p53 protein level, fold increase compared with the control (p53) | Bcl-2 level, fold decrease compared to the control (Bcl-2) | Bax level, fold increase compared to the control (Bax) | caspase-3 level, fold increase compared to the control (caspase-3) | caspase-7 level, fold increase compared to the control (caspase-7) | IC50 (VEGFR-2) | %β-TUB polymerization inhibition (β-tubulin) | β-tubulin polymerization inhibition (β-tubulin) | fold higher cytotoxicity than Sorafenib (HepG-2 cells [1]; HepG-2 cells) | early apoptotic cells percentage (Q4) (HepG-2 cells [3]; control 0.72%) | Bax/Bcl-2 ratio, fold elevation compared to the control (Bax; HepG-2, at IC50) | fold more potent than Sorafenib against VEGFR-2 (VEGFR-2) |
| --- | --- | --- | --- | --- | --- | --- | --- | --- | --- | --- | --- | --- | --- | --- | --- | --- | --- | --- | --- | --- |
| COc1ccc(NC(=O)c2c(Nc3ccccc3)sc(C(=O)NN=Cc3ccc(OC)c(O)c3)c2NC(C)=O)cc1 [Compound 21, 4-Acetamido-5-[2-(3-hydroxy-4-methoxybenzylidene) hydrazinocarbonyl]-N-(4-methoxyphenyl)-2-phenylaminothiophene-3-carboxamide] | 2.61 ± 0.12 µM | 2.61 µM | 4.32 ± 0.11 µM | ~1.9 fold | 6.07% | 6 fold | 21 fold | 7.2% | ~1.7 fold | 2.5 fold | 11.8 fold | 9.2 fold | 5.9 fold | 1.29 ± 0.13 µM | 85.95 ± 0.21% | 86% |  |  |  |  |
| COc1ccc(NC(=O)c2c(Nc3ccccc3)sc(C#N)c2NC(=O)CNc2ccc(Cl)cc2)cc1 [Compound 5, 4-[2-(4-Chlorophenyl)aminoacetamido]-5-cyano-N-(4-methoxyphenyl)-2-phenylaminothiophene-3-carboxamide] | 1.92 ± 0.12 µM | 1.92 µM | 7.83 ± 0.61 µM | about 2 fold | 8.23% | 8 fold | 23 fold | 7.85% | about 3.4 fold | 2.2 fold | 6.6 fold | about 11.2 fold | ~6.9 fold |  | 72.61 ± 0.14% | 72% and 73% | 2.31 fold and 2.3 fold | 5.47% | 30 fold | 4 fold |
